Laboratory results taken from ChEMBL document CHEMBL4680142, “Thiazolidine-2,4-dione-based irreversible allosteric IKK-β kinase inhibitors: Optimization into in vivo active anti-inflammatory agents” (Eur J Med Chem, 2020).
Each block holds one compound with its values, some of them ahead of it. The source made the active and inactive calls. No cut-off for these calls is given here.

What was measured:
[1] = target: T1, Inhibitor of nuclear factor kappa-B kinase subunit beta (Homo sapiens, UniProt O14920); experiment: Allosteric inhibition of IKKbeta (unknown origin) using 5FAM-GRHDSGLDSMK-NH2 as substrate pretreated for 10 mins followed measured after 2 hrs by TR-FRET assay
T1 sequence (O14920 whole entry): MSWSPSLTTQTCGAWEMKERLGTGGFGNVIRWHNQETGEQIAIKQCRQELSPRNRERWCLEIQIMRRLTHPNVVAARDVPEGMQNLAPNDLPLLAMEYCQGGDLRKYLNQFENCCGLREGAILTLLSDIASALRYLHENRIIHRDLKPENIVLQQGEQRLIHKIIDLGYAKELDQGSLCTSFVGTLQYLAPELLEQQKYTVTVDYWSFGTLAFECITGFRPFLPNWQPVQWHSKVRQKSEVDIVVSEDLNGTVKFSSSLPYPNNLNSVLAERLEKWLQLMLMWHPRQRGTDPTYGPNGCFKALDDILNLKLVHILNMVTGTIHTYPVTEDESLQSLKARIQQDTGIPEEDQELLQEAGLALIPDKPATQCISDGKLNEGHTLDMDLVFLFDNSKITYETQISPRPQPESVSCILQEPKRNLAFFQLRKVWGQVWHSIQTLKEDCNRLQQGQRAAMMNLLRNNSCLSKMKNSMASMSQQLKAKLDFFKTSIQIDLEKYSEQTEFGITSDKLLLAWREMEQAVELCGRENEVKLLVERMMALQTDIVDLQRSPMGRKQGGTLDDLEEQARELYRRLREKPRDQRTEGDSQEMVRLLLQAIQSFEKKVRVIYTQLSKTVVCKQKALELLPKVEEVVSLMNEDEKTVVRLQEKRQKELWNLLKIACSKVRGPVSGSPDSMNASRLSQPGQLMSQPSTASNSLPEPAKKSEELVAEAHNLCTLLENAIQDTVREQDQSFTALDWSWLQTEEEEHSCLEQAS
Procedure, shortened: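 Enzyme: 0.5 µg/mL IKK2, in 10 mM Tris-HCl pH 7.2, 10 mM MgCl2, 0.05% NaN3, 1 mM DTT, 0.01% Tween-20. Compound at 10 µM pre-incubated 10 min, then 1 µM 5-FAM IκBα peptide and 3 µM ATP added. Reaction 2 h at room temperature. IMAP binding reagent/terbium detection mix added 15 h before reading. TR-FRET read with 340 nm excitation, emission 495/520 nm. Percent inhibition or IC50 derived.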

RAW264.7 [2] = experiment: Antiinflammatory activity against mouse RAW264.7 cells assessed as reduction in LPS-induced PGE2 production at 0.1 to 1 uM incubated for 1 hr followed by LPS stimulation and measured after 24 hrs by ELISA; assay type: functional, cell-based; settings: dose 0.1-1 µM, time 25.0 hrs
Procedure, shortened: (§1)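 RAW 264.7 cells (DMEM, 10% FBS, 37 °C, 5% CO2) plated at 2×10^5 cells/mL and left overnight. Compounds (0.1, 1, 10 µM) or NS-398 given for 1 h, then LPS 10 ng/mL for 24 h. Culture medium assayed by ELISA: competitive colorimetric for PGE2/TNF-α, mouse DuoSet for TNF-α/IL-6. IC50 is the concentration lowering the mediator to 50%.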

RAW264.7 [3] = experiment: Antiinflammatory activity against mouse RAW264.7 cells assessed as reduction in LPS-induced IL-6 level incubated for 1 hr followed by LPS stimulation and measured after 24 hrs by ELISA; assay type: functional, cell-based; procedure, shortened: as §1
RAW264.7 [4] = experiment: Cytotoxicity against mouse RAW264.7 cells assessed as reduction in cell viability at 6 uM incubated for 24 hrs by MTT assay; assay type: cell-based; settings: raw264.7, 24 h
Procedure, shortened: (§2)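 MTT viability in RAW 264.7 cells seeded at 1×10^5 cells/mL and incubated overnight. Compounds added with or without LPS (1 µg/mL) for 24 h. MTT for 4 h at 37 °C, formazan dissolved in DMSO, absorbance read at 540 nm. IC80 is the concentration reducing viability to 80% with LPS.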

[5] = Effect on NO production in non-stimulated mouse RAW264.7 cells at 10 uM after 24 hrs by Griess reagent based assay; settings: raw264.7, 24 h
RAW264.7 [6] = experiment: Antiinflammatory activity against mouse RAW264.7 cells assessed as reduction in LPS-induced TNF-alpha level incubated for 1 hr followed by LPS stimulation and measured after 24 hrs by ELISA; assay type: functional, cell-based; procedure, shortened: as §1
RAW264.7 [7] = experiment: Antiinflammatory activity against mouse RAW264.7 cells assessed as reduction in LPS-induced NO level incubated for 1 hr followed by LPS stimulation and measured after 24 hrs by Griess reagent based assay; assay type: functional, cell-based
Procedure, shortened: (§3)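 RAW 264.7 cells in 24-well plates received compounds (0.1, 1, 10 µM) or L-NIL 40 µM positive control, then LPS 1 µg/mL for 24 h. Nitrite in the medium measured by Griess reaction as an NO surrogate. Values referenced to levels before and after LPS stimulation.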

[8] = Cytotoxicity against non-stimulated mouse RAW264.7 cells upto 10 uM after 24 hrs by MTT assay; settings: raw264.7, 24 h
RAW264.7 [9] = experiment: Cytotoxicity against mouse RAW264.7 cells assessed as reduction in cell viability incubated for 24 hrs in presence of LPS by MTT assay; assay type: cell-based; settings: RAW264.7, 24 h; procedure, shortened: as §2
RAW264.7 [10] = experiment: Antiinflammatory activity against mouse RAW264.7 cells assessed as reduction in LPS-induced TNF-alpha level at 10 uM incubated for 1 hr followed by LPS stimulation and measured after 24 hrs by ELISA relative to control; assay type: functional; settings: time 25 hrs; procedure, shortened: as §1
RAW264.7 [11] = experiment: Antiinflammatory activity against mouse RAW264.7 cells assessed as reduction in LPS-induced PGE2 level incubated for 1 hr followed by LPS stimulation and measured after 24 hrs by ELISA; assay type: functional, cell-based; procedure, shortened: as §1
RAW264.7 [12] = experiment: Antiinflammatory activity against mouse RAW264.7 cells assessed as reduction in LPS-induced PGE2 production at 10 uM incubated for 1 hr followed by LPS stimulation and measured after 24 hrs by ELISA (reference value: 33.64 ng/ml); assay type: functional; procedure, shortened: as §1
RAW264.7 [13] = experiment: Antiinflammatory activity against mouse RAW264.7 cells assessed as reduction in LPS-induced TNF-alpha level at 0.1 to 1 uM incubated for 1 hr followed by LPS stimulation and measured after 24 hrs by ELISA; assay type: functional, cell-based; settings: dose 0.1-1 µM, time 25.0 hrs; procedure, shortened: as §1
RAW264.7 [14] = experiment: Antiinflammatory activity against mouse RAW264.7 cells assessed as reduction in LPS-induced PGE2 production at […] incubated for 1 hr followed by LPS stimulation and measured after 24 hrs by ELISA (reference value: 33.64 ng/ml); assay type: functional; settings: time 25 hrs
RAW264.7 [15] = experiment: Antiinflammatory activity against mouse RAW264.7 cells assessed as reduction in LPS-induced NO level at 40 uM incubated for 1 hr followed by LPS stimulation and measured after 24 hrs by Griess reagent based assay; assay type: functional, cell-based; procedure, shortened: as §3

Structure (SMILES): CN1CCN(CCCCCOc2cccc(N3C(=O)S/C(=C\c4ccc(Oc5ccc(Br)cc5)cc4)C3=O)c2)CC1
IC50 [1]: 2670 nM

Structure (SMILES): Cc1ccc(Oc2ccc(/C=C3\SC(=O)N(c4cccc(OCCCCCN5CCN(C)CC5)c4)C3=O)cc2)cc1
IC50 [1]: 2730 nM

Structure (SMILES): CN1CCN(CCCCCOc2ccc(N3C(=O)S/C(=C\c4ccc(Oc5ccc(N)cc5)cc4)C3=O)cc2)CC1
IC50 [1]: 2610 nM

Structure (SMILES): CN1CCN(CCCCCOc2cccc(N3C(=O)S/C(=C\c4ccc(Oc5ccc(F)cc5)cc4)C3=O)c2)CC1
Activity (RAW264.7 [2]): inactive | IC50 (RAW264.7 [3]): > 10000 nM | Activity (RAW264.7 [4]): Non-Toxic | Activity [5]: Non-Toxic | IC50 (RAW264.7 [6]): 7870 nM | IC50 (RAW264.7 [7]): > 10000 nM | Activity [8]: Non-Toxic | IC80 (RAW264.7 [9]): 4430 nM | inhibition at 10 µM (RAW264.7 [10]): 71% | IC50 [1]: 6060 nM | IC50 (RAW264.7 [11]): > 10000 nM | Activity (RAW264.7 [12]; time 25.0 hrs): inactive | inhibition (RAW264.7 [13]): inactive

Structure (SMILES): CS(=O)(=O)Nc1ccc([N+](=O)[O-])cc1OC1CCCCC1 [NS-398]
Activity (RAW264.7 [14]): 12.02 ng/mL

Structure (SMILES): CN1CCN(CCCCCOc2cccc(N3C(=O)S/C(=C\c4ccc(Oc5ccc(Cl)cc5)cc4)C3=O)c2)CC1
Activity (RAW264.7 [2]): inactive | IC50 (RAW264.7 [3]): > 10000 nM | Activity (RAW264.7 [4]): Non-Toxic | Activity [5]: Non-Toxic | IC50 (RAW264.7 [6]): > 10000 nM | IC50 (RAW264.7 [7]): > 10000 nM | Activity [8]: Non-Toxic | IC80 (RAW264.7 [9]): > 10000 nM | inhibition at 10 µM (RAW264.7 [10]): 44% | IC50 [1]: 2610 nM | IC50 (RAW264.7 [11]): 8520 nM | Activity (RAW264.7 [12]; time 25 hrs): 13.87 ng/mL

Structure (SMILES): CC(=N)NCCCC[C@H](N)C(=O)O
Activity (RAW264.7 [15]): Active

Structure (SMILES): CN1CCN(CCCCCOc2cccc(N3C(=O)S/C(=C\c4ccc(Oc5ccc(N)cc5)cc4)C3=O)c2)CC1
IC50 [1]: 8070 nM

The remaining compounds from weak to strong by IC50 [1], led by results:

IC50 [1]: 2430 nM
Structure (SMILES): COc1ccc(Oc2ccc(/C=C3\SC(=O)N(c4cccc(OCCCCCN5CCN(C)CC5)c4)C3=O)cc2)cc1

IC50 [1]: 1710 nM
Structure (SMILES): CC(=O)Nc1ccc(Oc2ccc(/C=C3\SC(=O)N(c4ccc(OCCCCCN5CCN(C)CC5)cc4)C3=O)cc2)cc1

IC50 [1]: 870 nM
Structure (SMILES): Cc1ccc(Oc2ccc(/C=C3\SC(=O)N(c4ccc(OCCCCCN5CCN(C)CC5)cc4)C3=O)cc2)cc1

IC50 [1]: 840 nM
Structure (SMILES): CN1CCN(CCCCCOc2cccc(N3C(=O)S/C(=C\c4ccc(Oc5ccc(C#N)cc5)cc4)C3=O)c2)CC1

IC50 [1]: 700 nM
Structure (SMILES): CN1CCN(CCCCCOc2ccc(N3C(=O)S/C(=C\c4ccc(Oc5ccc(Cl)cc5)cc4)C3=O)cc2)CC1

IC50 [1]: 700 nM
Structure (SMILES): COc1ccc(Oc2ccc(/C=C3\SC(=O)N(c4ccc(OCCCCCN5CCN(C)CC5)cc4)C3=O)cc2)cc1

IC50 [1]: 670 nM
Structure (SMILES): CN1CCN(CCCOc2ccc(N3C(=O)S/C(=C\c4ccc(Oc5ccc(F)cc5)cc4)C3=O)cc2)CC1

IC50 [1]: 600 nM
Structure (SMILES): CN1CCN(CCCCCOc2ccc(N3C(=O)S/C(=C\c4ccc(Oc5ccc(F)cc5)cc4)C3=O)cc2)CC1

IC50 [1]: 430 nM
Structure (SMILES): CN1CCN(CCCCCOc2ccc(N3C(=O)S/C(=C\c4ccc(Oc5ccc(Br)cc5)cc4)C3=O)cc2)CC1
